Measured values published in ChEMBL document CHEMBL3352430, “4-Aminopyridyl-based CYP51 inhibitors as anti-Trypanosoma cruzi drug leads with improved pharmacokinetic profile and in vivo potency” (J Med Chem, 2014).
pKd: −log10 of the molar value. Active and inactive are the calls of the source. The calls are words filed in the database; no cut-off is given here.

Tests used:
Intestine [1] = experiment: Drug uptake in mouse intestine at 50 mg/kg, po in 20% HP-beta-CD measured at 8 hrs post dose; format: ADME, organism-based; set-up: dose 50 mg/kg, route oral; conditions: in vivo
Method in brief: (§1)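 Female Swiss Webster mice, 8 weeks old, given a single 50 mg/kg oral gavage dose in 20% HPβCD or 20% Kolliphor. Tissues taken from three mice at 2 and 8 h post dose. Homogenized by probe sonication in PBS (1:4 w/v), protein precipitated with acetonitrile, and compound measured by LC-MS/MS in μM.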

Liver [2] = experiment: Drug uptake in mouse liver at 50 mg/kg, po in 20% Kolliphor measured at 8 hrs post dose; format: ADME, organism-based; set-up: dose 50 mg/kg, route oral; conditions: in vivo; method in brief: as §1
Lung [3] = experiment: Drug uptake in mouse lung at 50 mg/kg, po in 20% Kolliphor measured at 8 hrs post dose; format: ADME, organism-based; set-up: dose 50 mg/kg, route oral; conditions: in vivo; method in brief: as §1
Heart [4] = experiment: Drug uptake in mouse heart at 50 mg/kg, po in 20% Kolliphor measured at 8 hrs post dose; format: ADME, organism-based; set-up: dose 50 mg/kg, route oral; conditions: in vivo; method in brief: as §1
[5] = Drug uptake in mouse fat at 50 mg/kg, po in 20% Kolliphor measured at 8 hrs post dose; format: ADME, organism-based, Adipose tissue; set-up: dose 50 mg/kg, route oral; conditions: in vivo; method in brief: as §1
[6] = Drug uptake in mouse skeletal muscle at 50 mg/kg, po in 20% Kolliphor measured at 8 hrs post dose; format: ADME, organism-based, Muscle tissue; set-up: dose 50 mg/kg, route oral; conditions: in vivo; method in brief: as §1
Liver [7] = experiment: Drug uptake in mouse liver at 50 mg/kg, po in 20% HP-beta-CD measured at 8 hrs post dose; format: ADME, organism-based; set-up: dose 50 mg/kg, route oral; conditions: in vivo; method in brief: as §1
Lung [8] = experiment: Drug uptake in mouse lung at 50 mg/kg, po in 20% HP-beta-CD measured at 8 hrs post dose; format: ADME, organism-based; set-up: dose 50 mg/kg, route oral; conditions: in vivo; method in brief: as §1
Heart [9] = experiment: Drug uptake in mouse heart at 50 mg/kg, po in 20% HP-beta-CD measured at 8 hrs post dose; format: ADME, organism-based; set-up: dose 50 mg/kg, route oral; conditions: in vivo; method in brief: as §1
[10] = Drug uptake in mouse fat at 50 mg/kg, po in 20% HP-beta-CD measured at 8 hrs post dose; format: ADME, organism-based, Adipose tissue; set-up: dose 50 mg/kg, route oral; conditions: in vivo; method in brief: as §1
[11] = Drug uptake in mouse skeletal muscle at 50 mg/kg, po in 20% HP-beta-CD measured at 8 hrs post dose; format: ADME, organism-based, Muscle tissue; set-up: dose 50 mg/kg, route oral; conditions: in vivo; method in brief: as §1
Trypanosoma cruzi [12] = experiment: Antitrypanosomal activity against Trypanosoma cruzi Y luc infected in mouse assessed as inhibition of parasitemia at 50 mg/kg, po bid in 20% HP-beta-CD administered for 4 consecutive days starting on day 3 of infection measured on day 7 post infection relative to vehicle-treated control; format: functional, organism-based; set-up: dose 50 mg/kg
Method in brief: (§2)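 Female Swiss Webster mice, 8 weeks old, infected ip with 10^5 T. cruzi Y luc trypomastigotes. Only mice with detectable luminescence on day 3 were treated. Compound given by oral gavage bid for four days, as a suspension in 20% HPβCD or a solution in 20% Kolliphor, five mice per group. Vehicle group and benznidazole 50 mg/kg served as controls. On day 7, mice were injected ip with 150 mg/kg d-luciferin and imaged after 5 min under isoflurane. Percent inhibition calculated against untreated mice; two-tailed paired t test.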

Trypanosoma cruzi [13] = experiment: Antitrypanosomal activity against Trypanosoma cruzi Y luc infected in mouse assessed as inhibition of parasitemia at 25 mg/kg, po bid in 20% HP-beta-CD administered for 4 consecutive days starting on day 3 of infection measured on day 7 post infection relative to vehicle-treated control; format: functional, organism-based; set-up: dose 25 mg/kg; method in brief: as §2
Mus musculus [14] = experiment: Toxicity in mouse assessed as weight loss at 12.5 to 50 mg/kg, po bid in 20% HP-beta-CD; format: organism-based; set-up: dose 12.5-50 mg/kg, route oral; conditions: in vivo
Method in brief: (§3)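 Mice in the four-day oral treatment study were given compound bid by gavage in 20% HPβCD or 20% Kolliphor. They were watched for weight loss, mobility problems and changes in appearance throughout dosing.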

Mus musculus [15] = experiment: Toxicity in mouse assessed as mobility issues at 12.5 to 50 mg/kg, po bid in 20% HP-beta-CD; format: organism-based; set-up: dose 12.5-50 mg/kg, route oral; conditions: in vivo; method in brief: as §3
Mus musculus [16] = experiment: Toxicity in mouse assessed as change in appearance at 12.5 to 50 mg/kg, po bid in 20% HP-beta-CD; format: organism-based; set-up: dose 12.5-50 mg/kg, route oral; conditions: in vivo; method in brief: as §3
Mus musculus [17] = experiment: Toxicity in mouse assessed as weight loss at 12.5 to 50 mg/kg, po bid in 20% Kolliphor; format: organism-based; set-up: dose 12.5-50 mg/kg, route oral; conditions: in vivo; method in brief: as §3
Mus musculus [18] = experiment: Toxicity in mouse assessed as mobility issues at 12.5 to 50 mg/kg, po bid in 20% Kolliphor; format: organism-based; set-up: dose 12.5-50 mg/kg, route oral; conditions: in vivo; method in brief: as §3
Mus musculus [19] = experiment: Toxicity in mouse assessed as change in appearance at 12.5 to 50 mg/kg, po bid in 20% Kolliphor; format: organism-based; set-up: dose 12.5-50 mg/kg, route oral; conditions: in vivo; method in brief: as §3
[20] = biological target: Sterol 14-alpha demethylase (Trypanosoma cruzi (strain CL Brener), UniProt Q7Z1V1); experiment: Binding affinity to Trypanosoma cruzi CYP51 by UV-vis titration method; conditions: read-out: Kd(app)
Trypanosoma cruzi [21] = experiment: Antitrypanosomal activity against Trypanosoma cruzi Y luc infected in mouse assessed as inhibition of parasitemia at 50 mg/kg, po bid in 20% Kolliphor administered for 4 consecutive days starting on day 3 of infection measured on day 7 post infection relative to vehicle-treated control; format: functional; method in brief: as §2
C2C12 = experiment: Cytotoxicity against mouse C2C12 cells up to 10 uM; format: cell-based
Method in brief: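 Mouse C2C12 myoblasts infected with T. cruzi CA-I/72, then exposed at 24 h postinfection to compound at 10 μM down to 5 pM in 5-fold steps for 72 h at 37 °C. Cells fixed in paraformaldehyde, stained with DAPI and scored by automated imaging. Triplicate wells; uninfected and infected untreated wells as controls.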

[22] = Half life in mouse at 50 mg/kg, po in 20% Kolliphor; format: ADME, organism-based; set-up: dose 50 mg/kg, route oral; conditions: in vivo
Method in brief: (§4)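 Female Swiss Webster mice, 8 weeks old, given one oral gavage dose of 50 mg/kg as a 10 mg/mL preparation in the named vehicle (20% HPβCD suspension or 20% Kolliphor). Plasma sampled at about 0.25, 0.5, 1, 2, 4, 6, 8, 12 and 24 h, n = 3 per time point. Protein precipitated with 5 volumes acetonitrile, filtered, then LC-MS/MS. Values are averages of three mice.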

[23] = Half life in mouse at 50 mg/kg, po in 20% HP-beta-CD; format: ADME, organism-based; set-up: dose 50 mg/kg, route oral; conditions: in vivo; method in brief: as §4
[24] = Tmax in mouse at 50 mg/kg, po in 20% Kolliphor; format: ADME, organism-based; set-up: dose 50 mg/kg, route oral; conditions: in vivo; method in brief: as §4
[25] = Tmax in mouse at 50 mg/kg, po in 20% HP-beta-CD; format: ADME, organism-based; set-up: dose 50 mg/kg, route oral; conditions: in vivo; method in brief: as §4
[26] = Cmax in mouse at 50 mg/kg, po in 20% Kolliphor; format: ADME, organism-based; set-up: dose 50 mg/kg, route oral; conditions: in vivo; method in brief: as §4
[27] = Cmax in mouse at 50 mg/kg, po in 20% HP-beta-CD; format: ADME, organism-based; set-up: dose 50 mg/kg, route oral; conditions: in vivo; method in brief: as §4
[28] = AUClast in mouse at 50 mg/kg, po in 20% Kolliphor; format: ADME, organism-based; set-up: time 0 - last, dose 50 mg/kg, route oral; conditions: plasma; method in brief: as §4
[29] = AUClast in mouse at 50 mg/kg, po in 20% HP-beta-CD; format: ADME, organism-based, Plasma; set-up: time 0 - last, dose 50 mg/kg, route oral; conditions: plasma; method in brief: as §4
[30] = Clearance in mouse at 50 mg/kg, po in 20% Kolliphor; format: ADME, organism-based; set-up: dose 50 mg/kg, route oral; conditions: in vivo; method in brief: as §4
[31] = Clearance in mouse at 50 mg/kg, po in 20% HP-beta-CD; format: ADME, organism-based; set-up: dose 50 mg/kg, route oral; conditions: in vivo; method in brief: as §4
Intestine [32] = experiment: Drug uptake in mouse intestine at 50 mg/kg, po in 20% Kolliphor measured at 8 hrs post dose; format: ADME, organism-based; set-up: dose 50 mg/kg, route oral; conditions: in vivo; method in brief: as §1

Sequence of Sterol 14-alpha demethylase (Q7Z1V1 whole entry): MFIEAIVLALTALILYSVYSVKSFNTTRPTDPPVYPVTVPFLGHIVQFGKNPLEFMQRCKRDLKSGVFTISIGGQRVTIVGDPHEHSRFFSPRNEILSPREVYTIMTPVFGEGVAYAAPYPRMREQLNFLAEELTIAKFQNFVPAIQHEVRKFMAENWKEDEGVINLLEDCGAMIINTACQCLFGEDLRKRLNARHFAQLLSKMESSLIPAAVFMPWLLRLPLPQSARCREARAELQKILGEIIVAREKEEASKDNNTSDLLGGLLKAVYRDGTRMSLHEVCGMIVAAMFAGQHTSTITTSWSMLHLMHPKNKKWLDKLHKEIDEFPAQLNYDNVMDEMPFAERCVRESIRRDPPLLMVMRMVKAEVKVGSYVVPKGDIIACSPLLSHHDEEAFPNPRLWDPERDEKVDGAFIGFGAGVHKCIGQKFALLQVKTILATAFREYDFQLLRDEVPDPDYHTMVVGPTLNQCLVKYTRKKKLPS

SMILES: O=C(N[C@H](Cc1c[nH]c2ccccc12)C(=O)Nc1ccncc1)c1ccc(N2CCN(c3ccc(F)cc3F)CC2)cc1F
- Drug uptake (Intestine [1]): Active
- Drug uptake (Liver [2]): Active
- Drug uptake (Lung [3]): Active
- Drug uptake (Heart [4]): Active
- Drug uptake [5]: Active
- Drug uptake [6]: Active
- Drug uptake (Liver [7]): Active
- Drug uptake (Lung [8]): Active
- Drug uptake (Heart [9]): Active
- Drug uptake [10]: Active
- Drug uptake [11]: Active
- inhibition (Trypanosoma cruzi [12]): Active
- inhibition (Trypanosoma cruzi [13]): Active
- Activity (Mus musculus [14]): Non-toxic
- Activity (Mus musculus [15]): Non-toxic
- Activity (Mus musculus [16]): Non-toxic
- Activity (Mus musculus [17]): Non-toxic
- Activity (Mus musculus [18]): Non-toxic
- Activity (Mus musculus [19]): Non-toxic
- pKd [20]: ≥ 8.00
- inhibition in vivo at 50 mg/kg (Trypanosoma cruzi [21]): 98.4%
- Activity (C2C12): Non-toxic
- half-life [22]: 4.39 h
- half-life [23]: 6.88 h
- Tmax [24]: 2.33 h
- Tmax [25]: 4.67 h
- Cmax [26]: 5.94 µM
- Cmax [27]: 3.27 µM
- AUC(0-t) [28]: 29.6 µM·h
- AUC(0-t) [29]: 16.7 µM·h
- CL/F [30]: 38.8 mL/min/kg
- CL/F [31]: 42.8 mL/min/kg
- Drug uptake (Intestine [32]): Active
